In ChEMBL document CHEMBL3044889, “Synthesis and quantitative structure-activity relationship (QSAR) study of novel 4-acyloxypodophyllotoxin derivatives modified in the A and C rings as insecticidal agents” (2013) one finds mortality data, which are given here for 27 compounds.

Type in all cases: functional
Experiment [1] deals with Mythimna separata. Briefly: Insecticidal activity against pre-third-instar larvae of Mythimna separata (Oriental armyworm) assessed as corrected mortality rate at 1 mg/ml measured after 20 days by the leaf-dipping method. The conditions noted are these: 480 h. An outline of the steps: (§1)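 Test solutions 1 mg/mL in acetone; fresh wheat leaves dipped 3 s, air-dried indoors; acetone-only leaves as blank control. Ten larvae per dish fed treated leaves, topped up if consumed; untreated fresh leaves from 48 h until adult emergence. Held at 25 ± 2 °C, RH 65-80%, 12 h/12 h light/dark. Corrected mortality = (T − C) × 100/(1 − C).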

The test system of experiment [2] is Mythimna separata. Briefly: Insecticidal activity against pre-third-instar larvae of Mythimna separata (Oriental armyworm) assessed as corrected mortality rate at 1 mg/ml measured after 35 days by the leaf-dipping method. The conditions noted are these: 840 h. In short, it runs like this:
as §1

In experiment [3] the test system is Mythimna separata. Put plainly: Insecticidal activity against pre-third-instar larvae of Mythimna separata (Oriental armyworm) assessed as corrected mortality rate at 1 mg/ml measured after 10 days by the leaf-dipping method. The conditions noted are these: 240 h. An outline of the steps: as §1

Regarding `CCCCCC(=O)O[C@@H]1c2cc(OCc3ccccc3)c(OCc3ccccc3)cc2[C@@H](c2cc(OC)c(OC)c(OC)c2)[C@H]2C(=O)OC[C@@H]21`, the results for the mortality at 1000 µg/mL in the experiment with Mythimna separata [1], with Mythimna separata [2] and with Mythimna separata [3] were 13.3%, 33.3% and 10%, respectively.
As to `COc1cc2c(cc1OC)[C@H](O)[C@H]1COC(=O)[C@@H]1[C@@H]2c1cc(OC)c(OC)c(OC)c1` [6,7-O,O-DEMETHYLENE-6,7-O,O-DIMETHYLPODOPHYLLOTOXIN], the values for the mortality at 1000 µg/mL in the experiment on Mythimna separata [1], in the experiment with Mythimna separata [2] and in the experiment on Mythimna separata [3] were 23.3%, 36.7% and 0%, respectively.
Taken in the same sequence, the figures for `COc1cc([C@@H]2c3cc(OCc4ccccc4)c(OCc4ccccc4)cc3[C@H](O)[C@H]3COC(=O)[C@H]23)cc(OC)c1OC` [6,7-O,O-DEMETHYLENE-6,7-O,O-DIBENZYLPODOPHYLLOTOXIN] were 33.3%, 33.3% and 10%.
`COc1cc2c(cc1OC)[C@@H](O)[C@H]1COC(=O)[C@@H]1[C@@H]2c1cc(OC)c(OC)c(OC)c1` [6,7-O,O-DEMETHYLENE-6,7-O,O-DIMETHYLEPIPODOPHYLLOTOXIN]: the mortality at 1000 µg/mL in the experiment with Mythimna separata [1] came to 23.3%; with Mythimna separata [2] it was 40%; in the experiment on Mythimna separata [3], 16.7%.
Consider `COc1cc2c(cc1OC)[C@H](OC(=O)c1ccc(C)cc1)[C@H]1COC(=O)[C@@H]1[C@@H]2c1cc(OC)c(OC)c(OC)c1`, for which the figures for the mortality at 1000 µg/mL in the experiment on Mythimna separata [1], with Mythimna separata [2] and in the experiment with Mythimna separata [3] were 16.7%, 33.3% and 6.7%, respectively.
Taken in the same sequence, the figures for `COc1cc2c(cc1OC)[C@H](OC(=O)Cc1ccccc1)[C@H]1COC(=O)[C@@H]1[C@@H]2c1cc(OC)c(OC)c(OC)c1` were 13.3%, 26.7% and 3.3%.
Taken in the same sequence, the figures for `COc1cc2c(cc1OC)[C@H](OC(=O)Cc1cccc3ccccc13)[C@H]1COC(=O)[C@@H]1[C@@H]2c1cc(OC)c(OC)c(OC)c1` were 26.7%, 60% and 10%.
With `COc1cc2c(cc1OC)[C@H](OC(=O)CCl)[C@H]1COC(=O)[C@@H]1[C@@H]2c1cc(OC)c(OC)c(OC)c1`, the mortality at 1000 µg/mL in the experiment with Mythimna separata [1] is 13.3%; in the experiment on Mythimna separata [2], 26.7%; in the experiment on Mythimna separata [3] it was 0%.
For `CCCCCC(=O)O[C@H]1c2cc(OC)c(OC)cc2[C@@H](c2cc(OC)c(OC)c(OC)c2)[C@H]2C(=O)OC[C@@H]21`, the figures for the mortality at 1000 µg/mL with Mythimna separata [1], in the experiment with Mythimna separata [2] and with Mythimna separata [3] were 23.3%, 36.7% and 6.7%, respectively.
The like results for `CC(=O)O[C@@H]1C[C@H](O)[C@@]23CO[C@@H](O)[C@]1(C)[C@@H]2C[C@@H](O)[C@]1(C)[C@@H]3C(=O)[C@H](OC(C)=O)[C@@]2(C)[C@H](c3ccoc3)C[C@H]3O[C@]321` [TOOSENDANIN] were, in that order, 20%, 50% and 10%.
The like results for `COc1cc2c(cc1OC)[C@H](OC(=O)c1cccc(Cl)c1)[C@H]1COC(=O)[C@@H]1[C@@H]2c1cc(OC)c(OC)c(OC)c1` were, in that order, 23.3%, 50% and 3.3%.
The like results for `CCCC(=O)O[C@H]1c2cc(OC)c(OC)cc2[C@@H](c2cc(OC)c(OC)c(OC)c2)[C@H]2C(=O)OC[C@@H]21` were, in that order, 20%, 33.3% and 6.7%.
Turning to `COc1cc2c(cc1OC)[C@H](OC(=O)c1ccccc1)[C@H]1COC(=O)[C@@H]1[C@@H]2c1cc(OC)c(OC)c(OC)c1`, the mortality at 1000 µg/mL in the experiment on Mythimna separata [1] came out at 26.7%; in the experiment on Mythimna separata [2], 36.7%; with Mythimna separata [3] it was 10%.
Taken in the same sequence, the figures for `COc1cc([C@@H]2c3cc(O)c(O)cc3[C@H](O)[C@H]3COC(=O)[C@H]23)cc(OC)c1OC` [6,7-O,O-DEMETHYLENEPODOPHYLLOTOXIN] were 6.7%, 23.3% and 0%.
Taken in the same sequence, the figures for `COc1cc2c(cc1OC)[C@@H](OC(=O)Cc1cccc3ccccc13)[C@H]1COC(=O)[C@@H]1[C@@H]2c1cc(OC)c(OC)c(OC)c1` were 20%, 50% and 13.3%.
The like results for `CCCCCC(=O)O[C@@H]1c2cc(OC)c(OC)cc2[C@@H](c2cc(OC)c(OC)c(OC)c2)[C@H]2C(=O)OC[C@@H]21` were, in that order, 26.7%, 43.3% and 23.3%.
Consider `COc1cc2c(cc1OC)[C@@H](OC(=O)Cc1ccccc1)[C@H]1COC(=O)[C@@H]1[C@@H]2c1cc(OC)c(OC)c(OC)c1`, for which the mortality at 1000 µg/mL with Mythimna separata [1] came out at 16.7%; in the experiment with Mythimna separata [2], 33.3%; with Mythimna separata [3], 10%.
The like results for `COc1cc([C@@H]2c3cc(OCc4ccccc4)c(OCc4ccccc4)cc3[C@@H](OC(=O)c3cccc([N+](=O)[O-])c3)[C@H]3COC(=O)[C@H]23)cc(OC)c1OC` were, in that order, 6.7%, 33.3% and 3.3%.
Taken in the same sequence, the figures for `COc1cc([C@@H]2c3cc(OCc4ccccc4)c(OCc4ccccc4)cc3[C@@H](OC(=O)Cc3cccc4ccccc34)[C@H]3COC(=O)[C@H]23)cc(OC)c1OC` were 26.7%, 33.3% and 3.3%.
Taken in the same sequence, the figures for `COc1cc([C@@H]2c3cc4c(cc3[C@H](O)[C@H]3COC(=O)[C@H]23)OCO4)cc(OC)c1OC` [PODOFILOX] were 23.3%, 40% and 13.3%.
In the case of `COc1cc2c(cc1OC)[C@H](OC(=O)c1cccc([N+](=O)[O-])c1)[C@H]1COC(=O)[C@@H]1[C@@H]2c1cc(OC)c(OC)c(OC)c1`, the mortality at 1000 µg/mL in the experiment with Mythimna separata [1] is 16.7%; with Mythimna separata [2], 36.7%; in the experiment on Mythimna separata [3], 3.3%.
`COc1cc2c(cc1OC)[C@@H](OC(=O)c1cccc([N+](=O)[O-])c1)[C@H]1COC(=O)[C@@H]1[C@@H]2c1cc(OC)c(OC)c(OC)c1`: the mortality at 1000 µg/mL is 26.7% with Mythimna separata [1], 36.7% in the experiment with Mythimna separata [2] and 10% with Mythimna separata [3].
The like results for `CCCC(=O)O[C@@H]1c2cc(OC)c(OC)cc2[C@@H](c2cc(OC)c(OC)c(OC)c2)[C@H]2C(=O)OC[C@@H]21` were, in that order, 10%, 36.7% and 3.3%.
With `COc1cc2c(cc1OC)[C@H](OC(=O)c1ccc([N+](=O)[O-])cc1)[C@H]1COC(=O)[C@@H]1[C@@H]2c1cc(OC)c(OC)c(OC)c1`, the figures for the mortality at 1000 µg/mL in the experiment with Mythimna separata [1], with Mythimna separata [2] and in the experiment on Mythimna separata [3] were 13.3%, 46.7% and 3.3%, respectively.
Taken in the same sequence, the figures for `CCCCCCCC(=O)O[C@H]1c2cc(OC)c(OC)cc2[C@@H](c2cc(OC)c(OC)c(OC)c2)[C@H]2C(=O)OC[C@@H]21` were 30%, 53.3% and 10%.
The like results for `COc1cc([C@@H]2c3cc(OCc4ccccc4)c(OCc4ccccc4)cc3[C@@H](OC(=O)Cc3ccccc3)[C@H]3COC(=O)[C@H]23)cc(OC)c1OC` were, in that order, 16.7%, 40% and 3.3%.
Taken in the same sequence, the figures for `COc1cc2c(cc1OC)[C@H](OC(C)=O)[C@H]1COC(=O)[C@@H]1[C@@H]2c1cc(OC)c(OC)c(OC)c1` were 23.3%, 36.7% and 10%.

In general, mortality refers to the share of the test organisms that died.
